RGS4 pot: potentiators or activators of RGS4; B-score at 10 µM; HEK293 M3R/inducible RGS4, carbachol calcium flux Fluo4; stronger effect = lower value; actives 0.92% (n = 310,000);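 active means B-score of the integrated calcium signal more than 4 SD below the library mean, with starting fluorescence not abnormally high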;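 further: negative B-score means reduced calcium response which marks RGS4 activation or potentiation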
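Assay system: HEK293 FlpIn-TREx cells, stable M3R, doxycycline-inducible RGS4 / Probe or stimulus: carbachol, ECmax concentration / Times: overnight RGS4 induction, 30 min dye load 37 °C, 20 min compound RT / Signal: kinetic calcium fluorescence imaging with Fluo4-AM dye, 2 µM / Measure: Agonist-evoked peak-minus-minimum fluorescence over baseline, integrated ratio, B score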
MrgX1 antagonist: antagonists of human MrgX1 receptor. AID 588676. B-score at 10 µM. MRGX1-HEK293 calcium flux, Fluo-4, BAM8-22 antagonism; stronger effect = lower value. actives 1.3% (n = 310,000);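 active means calcium-response B-score plate-corrected more than 3 library SD below zero, starting fluorescence within 5 deviations, no agonist response on first addition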;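 further: peak minus trough fluorescence over baseline after final BAM8-22 challenge near maximal dose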
Target sequence (Q96LB2 whole entry, looked up): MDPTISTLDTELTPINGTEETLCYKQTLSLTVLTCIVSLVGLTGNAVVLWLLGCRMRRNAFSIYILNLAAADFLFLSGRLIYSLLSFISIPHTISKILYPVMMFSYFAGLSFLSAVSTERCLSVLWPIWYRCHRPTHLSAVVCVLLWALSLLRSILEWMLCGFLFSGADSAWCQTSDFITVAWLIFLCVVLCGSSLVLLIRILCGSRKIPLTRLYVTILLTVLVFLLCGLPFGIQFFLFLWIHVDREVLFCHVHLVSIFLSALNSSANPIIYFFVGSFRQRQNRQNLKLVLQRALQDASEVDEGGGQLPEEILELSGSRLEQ
MrgX1 allo act: human MrgX1 positive allosteric modulation, primary screen; Q96LB2; MrgX1-HEK293, Fluo-4 calcium flux, FDSS; stronger effect = higher value; B-score at 10 µM; actives 0.63% (n = 310,000); AID 588675;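 active means plate-corrected calcium response at least 3 library SD above typical, normal starting fluorescence, not activating the receptor alone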;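 further: compound read alongside a low EC10 to EC30 dose of BAM8-22 agonist; peak minus trough fluorescence over baseline measured at the second addition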
MrgX1 agonist: activates human MrgX1 receptor signaling; Q96LB2; MrgX1-HEK293 cells, Fluo-4 calcium fluorescence, agonist mode; stronger effect = higher value; B-score at 10 µM; actives 0.44% (n = 310,000);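 active means calcium response B-score plate-corrected fluorescence ratio at least 3 library SD, with starting fluorescence B-score inside 5 SD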
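Material – MrgX1-expressing HEK293 cells · Input – 15,000 cells seeded per well · Dosing – compound as first of three additions · Times – overnight seeding, then 1 h dark dye loading · Measured by – kinetic Fluo-4 NW fluorescence of intracellular calcium · Read-out – B-scored fluorescence response ratio · Benchmarks – positive and negative control wells on each plate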
RGS4 block: human RGS4 inhibition | P49798 | HEK293 M3R/RGS4 inducible, Fluo-4 calcium flux; stronger effect = higher value; triggered by carbachol at its EC20 | B-score at 10 µM | actives 0.45% (n = 310,000) | AID 463165;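 active means B-score, a plate-corrected calcium signal, over three deviations above library mean, with baseline fluorescence within five deviations of library mean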;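 further: RGS4 expression induced by doxycycline in cells with stable M3 receptor; B-score is computed from the integrated fluorescence ratio over baseline after carbachol; higher B-score means a larger calcium signal and so more RGS4 inhibition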
Target sequence (P49798 whole entry, looked up): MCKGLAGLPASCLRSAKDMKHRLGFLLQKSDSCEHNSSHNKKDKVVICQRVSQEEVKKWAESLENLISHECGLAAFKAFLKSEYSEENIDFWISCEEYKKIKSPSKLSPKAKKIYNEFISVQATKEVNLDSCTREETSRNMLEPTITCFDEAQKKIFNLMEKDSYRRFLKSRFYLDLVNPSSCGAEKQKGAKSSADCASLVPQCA
RGS4 inh valid: validation of RGS4 inhibitors. shares compounds with RGS4 block. HEK293 M3R/RGS4, carbachol calcium Fluo-4 fluorescence; carbachol added at its EC20; 0 = buffer wells, 100 = carbachol control. calcium response, % at 10 µM. actives 65% (n = 1,700). AID 492999;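 active means duplicate-averaged calcium response above the buffer-only control mean plus 5 SD of those controls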;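 further: integrated fluorescence ratio F max minus min over baseline F0; higher response in RGS4-induced cells means RGS4 inhibition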
M3R Ca ctr: counter-screen for RGS4 inhibitors: effect in non-induced cells. activity (percent), % at 10 µM. AID 493000. actives 20% (n = 1,900). shares compounds with RGS4 block. HEK293 M3R non-induced, carbachol calcium Fluo-4; submaximal (EC20) carbachol stimulus; buffer wells 0%, carbachol control wells 100%; call rule not given here;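 further: RGS4 induction absent so cells express M3R without RGS4; higher means more calcium signal and flags a non-specific hit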
RGS4 inh ctr2: signal in non-induced cells without carbachol, RGS4 inhibitor counter-screen | HEK293 M3R/RGS4 non-induced, Fluo-4 calcium, no carbachol; normalised: buffer wells 0%, carbachol wells 100% | calcium response (agonist-mode artifact), % at 10 µM | AID 493001 | actives 22% (n = 1,900) | shares compounds with RGS4 block;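 active means duplicate-averaged calcium rise in uninduced cells above buffer wells' mean plus 5 SD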
Large screens that a line does not name were inactive (follow-up assays come after a bar, where shown). An excerpt weighted towards active compounds, which were near 3.5% of everything screened.

CCOC(=O)Cn1ccc(NC(=O)COc2ccc(F)cc2F)n1	none
Cc1cc(C)n(/N=C/c2ccccc2O)c(=O)c1	none
CNc1ccc(C(=O)N2CCN(S(=O)(=O)c3ccc4c(c3)OCCCO4)CC2)cc1[N+](=O)[O-]	none
O=C1OCCC1Sc1nc2cc(Cl)ccc2n1Cc1ccccc1 (stereo not drawn)	none
C/C(CCc1oc2c(Br)cc(Br)cc2c1-c1ccc(C)o1)=N\O	RGS4 block 11 | RGS4 inh valid inactive | M3R Ca ctr inactive | RGS4 inh ctr2 inactive
Clc1ccccc1Cn1nnc2c(Nc3ccccc3)ncnc21	none
O=c1[nH]c(-c2ccc(F)cc2)nc2c1sc(=S)n2-c1ccccc1	none
O=C(CCN1CCc2ccccc2C(c2ccccc2)C1)c1ccc2c(c1)OCCO2 (stereo not drawn)	MrgX1 agonist 43, RGS4 block 15 | RGS4 inh valid 10% | M3R Ca ctr inactive | RGS4 inh ctr2 14%
CCOC(=O)c1ccc(-c2ccc3c(c2)CCC3)nc1C	none
COc1cc(/C=C2\C(=O)NN(c3ccccc3)C2=O)cc([N+](=O)[O-])c1O	none
OCCNc1nnc(-c2ccccc2)c(-c2ccccc2)n1	none
Cc1nc2ccccc2c2oc(C(=O)NC3CC3)cc12	none
CC1=NN(c2ccc(Cl)cc2)C(=O)/C1=C\c1cccn1-c1ccc(S(N)(=O)=O)cc1	RGS4 block 4.9 | RGS4 inh valid 43% | M3R Ca ctr 42% | RGS4 inh ctr2 inactive
Cc1oc(-c2ccccc2Cl)nc1CN1CCCC1c1ccc(F)cc1 (stereo not drawn)	none
O=C1/C(=C/c2ccc([N+](=O)[O-])cc2)CCC1C1CCCC1 (stereo not drawn)	none
O=C(CCl)c1ccc2c(c1)CCN2C(=O)C1CCCCC1	none | RGS4 inh valid inactive | M3R Ca ctr inactive | RGS4 inh ctr2 13.5%
O=c1c(O)c(-c2ccc(O)cc2)oc2cc(O)cc(O)c12	none | M3R Ca ctr inactive | RGS4 inh ctr2 inactive
CC(=O)Cc1nsc(NC(=O)c2ccc(-c3ccc(Cl)cc3Cl)o2)n1	none
CC(C)(CC(=O)O)CC(=O)N1CCN(c2cc(C(F)(F)F)nc3ccccc23)CC1	RGS4 block 5.01 | RGS4 inh valid inactive | M3R Ca ctr inactive | RGS4 inh ctr2 inactive
O=C(CN1C(=O)S/C(=C\C=C\c2ccccc2)C1=O)Nc1ccc(O)cc1	none | RGS4 inh valid inactive | M3R Ca ctr inactive | RGS4 inh ctr2 7.5%
Oc1ccc(C[C@H]2CNCCN2CCC23CC4CC(CC(C4)C2)C3)cc1	none | M3R Ca ctr inactive | RGS4 inh ctr2 inactive
O=C(NC(Cc1ccccc1)C(=O)O)/C(=C/c1ccccc1)NC(=O)c1cccc(Br)c1 (stereo not drawn)	none
O=S(=O)(C/C(=C/CO)S(=O)(=O)c1ccccc1)c1ccccc1	MrgX1 agonist 34, RGS4 block 10 | RGS4 inh valid 38% | M3R Ca ctr 36% | RGS4 inh ctr2 16%
COc1ccnc(Oc2ccccc2)c1C(N)=O	none
O=C(N/C(=C/c1cccc([N+](=O)[O-])c1)C(=O)N1CCCCCC1)c1cccs1	none
O=[N+]([O-])c1ccc(/C=N/Nc2nc(N3CCCCC3)nc(N3CCCCC3)n2)cc1	none
Cc1cccc(OC(=O)Cn2c(C(F)(F)F)nc3ccccc32)c1	none
Cc1nc(N2C(=O)C(=O)/C(=C(/O)c3ccccc3)C2c2ccco2)sc1C (stereo not drawn)	RGS4 block 6.4 | RGS4 inh valid 8.5% | M3R Ca ctr inactive | RGS4 inh ctr2 inactive
Cc1ccsc1CNS(=O)(=O)c1ccc(F)cc1	none
CCOC(=O)C1CCCN(C(=O)c2ccc([N+](=O)[O-])c(C)c2)C1 (stereo not drawn)	none
O=C(COC(=O)C1CCN(c2ccc(C(F)(F)F)cn2)CC1)c1ccccc1	none
CC(Oc1ccc(-c2ccccc2)c(F)c1)c1ccn(S(=O)(=O)c2ccc(F)cc2)n1 (stereo not drawn)	none
Oc1ccc(C[C@@H]2CNCCN2CCC23CC4CC(CC(C4)C2)C3)cc1	none | M3R Ca ctr inactive | RGS4 inh ctr2 16.0%
CCc1cc(-c2n[nH]c(C)c2-c2nc(C)cs2)c(O)cc1OC	RGS4 block 5.3 | RGS4 inh valid 9.5% | M3R Ca ctr inactive | RGS4 inh ctr2 inactive
CC(=O)N1CN(Cc2ccccn2)Cc2c1sc1c2CCCC1	none
O=C(N/N=C/c1ccc(O)cc1O)/C(=C/c1ccccc1)CCO	RGS4 block 9.64 | RGS4 inh valid 53.0% | M3R Ca ctr 37.5% | RGS4 inh ctr2 inactive
CC(C)[C@H](NC(=O)[C@@H]1Cc2ccccc2CN1C(=O)OC(C)(C)C)C(=O)NCc1ccco1	none
Cc1cc(C)c2cc(CN(Cc3ccco3)C(=S)NCC3CCCO3)c(=O)[nH]c2c1 (stereo not drawn)	none
CCOC(=O)C1=C(C)N=c2s/c(=C\c3ccncc3)c(=O)n2C1c1ccc2c(c1)OCO2 (stereo not drawn)	RGS4 block 4.7 | RGS4 inh valid 16% | M3R Ca ctr 44% | RGS4 inh ctr2 16%
O=S(=O)(Nc1ccc(S(=O)(=O)Nc2nccs2)cc1)c1ccc2c(c1)OCCO2	none | RGS4 inh valid inactive | M3R Ca ctr inactive | RGS4 inh ctr2 inactive
COc1cc(/C=C2/C(=O)NN(c3ccccc3)C2=O)cc(Br)c1O	MrgX1 agonist 31, RGS4 block 5.7 | RGS4 inh valid 5.5% | M3R Ca ctr inactive | RGS4 inh ctr2 inactive
CC(C)CCc1noc(CN(C)CCC2CCOCC2)n1	none

Bioassay records deposited in PubChem BioAssay by Johns Hopkins Ion Channel Center.
